Test results published in ChEMBL document CHEMBL1255558, “Bis-alkylamine quindolone derivatives as new antimalarial leads” (Bioorg Med Chem Lett, 2010).

Assays:
[1] = Cytotoxicity against human HepG2A16 cells; type: cell-based
Outline: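 HepG2 A16 human hepatic cells seeded at 1 × 10⁴ cells/well and exposed to a range of concentrations for 48 h under standard culture conditions. IC₅₀ (50% growth inhibition) read from plots of degree of cell injury against concentration.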

[2] = Binding to hematin monomer
[3] = Selectivity ratio of IC50 for human HepG2A16 cells to IC50 for Plasmodium falciparum W2; type: ADME
Outline: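 Ratio of HepG2 A16 cytotoxicity IC₅₀ (48 h) to W2 IC₅₀. The W2 assay used sorbitol-synchronized ring stages at 1% parasitemia in human RBCs, 48 h at 37 °C in RPMI-1640 with 25 mM HEPES pH 7.4 and 10% heat-inactivated human serum. Cells were then fixed in 2% HCHO, stained with 1 nM YOYO-1 and counted by flow cytometry.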

[4] = tested on: Plasmodium falciparum; assay: Antimalarial activity against chloroquine-resistant Plasmodium falciparum W2; type: functional, organism-based
Outline: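 Ring-stage parasites (1% parasitaemia in human red cells, sorbitol-synchronised) exposed to compounds for 48 h at 37 °C in RPMI-1640 with 25 mM HEPES pH 7.4 and 10% heat-inactivated human serum. Cells then fixed in 2% HCHO/PBS, stained with 1 nM YOYO-1 in PBS containing 100 mM NH₄Cl and 0.1% Triton X-100, and counted by flow cytometry (ex 488/em 520 nm). IC50 derived by curve fitting.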

SMILES | IC50 [1] | log Kass [2] | selectivity ratio [3] | IC50 [4]
CCN(CC)CCOc1c2ccccc2nc2c3ccccc3n(CCN(CC)CC)c12 | 7 µM | 4.9 | 12 | 0.539 µM
CCN(CC)CCOc1c2ccc(Cl)cc2nc2c1[nH]c1ccc(Cl)cc12 |  |  |  | 0.55 µM
CCN(CC)CCn1c2ccc(Cl)cc2c2c1c(=O)c1ccc(Cl)cc1n2CCN(CC)CC | 11 µM | 5.1 | 31 | 0.334 µM
CCN(CC)CCOc1c2ccc(Cl)cc2nc2c3ccccc3n(CCN(CC)CC)c12 | 8 µM | 4.9 | 44 | 0.186 µM
CCN(CC)CCn1c2ccccc2c2c1c(=O)c1ccccc1n2CCN(CC)CC | 4.33 µM | 4.9 | 16 | 0.267 µM
O=c1c2ccc(Cl)cc2[nH]c2c1[nH]c1ccccc12 |  | 5 |  | 8.42 µM
CCN(CC)CCn1c2ccccc2c2c1c(=O)c1ccc(Cl)cc1n2CCN(CC)CC | 7 µM | 4.9 | 33 | 0.202 µM
O=c1c2ccc(Cl)cc2[nH]c2c1[nH]c1ccc(Cl)cc12 |  | 4.9 |  | > 10 µM
CCN(CC)CCOc1c2ccccc2nc2c1[nH]c1ccccc12 | 9 µM | 5 | 3.6 | 2.64 µM
CCN(CC)CCOc1c2ccc(Cl)cc2nc2c3cc(Cl)ccc3n(CCN(CC)CC)c12 | 5 µM | 5.2 | 98 | 0.051 µM
O=c1c2ccccc2[nH]c2c1[nH]c1ccccc12 | 21 µM | 4.7 | < 2 | > 10 µM
CCN(CC)CCOc1c2ccc(Cl)cc2nc2c1[nH]c1ccccc12 |  | 5.1 |  | 1.33 µM
